From ChEMBL document CHEMBL1949580, “Multi-component synthesis and in vitro and in vivo anticancer activity of novel arylmethylene bis-isoxazolo[4,5-b]pyridine-N-oxides” (Eur J Med Chem, 2012)
Converted amounts (≈) assume the structure as drawn.

Assays:
HeLa = test: Cytotoxicity against human HeLa cells after 48 hrs by MTT assay; type: functional, cell-based
Summary of the method: (§1)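 Cells in medium with 10% FBS, 5% CO₂, 37 °C, seeded from a 1 × 10⁵ cells/mL suspension. Test solutions from DMSO stocks (final <1% DMSO) added after 24 h. Exposure 48 h, then MTT 2.5 mg/mL for 2 h, formazan dissolved in DMSO, read at 490 nm. IC₅₀ is 50% OD reduction versus untreated, from dose-response curves. Mean of three independent determinations.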

[1] = Cytotoxicity against […] after 48 hrs by MTT assay; type: functional, cell-based; details: Mus musculus, Ehrlich; summary of the method: as §1
MCF7 = test: Cytotoxicity against human MCF7 cells after 48 hrs by MTT assay; type: functional, cell-based; details: MCF7, 48 h; summary of the method: as §1
[2] = Antitumor activity against […] xenografted in Swiss albino mouse liquid tumor model assessed as change in body weight at 5 mg/kg, ip qd for 9 days measured after 14 days (reference value: 12.2 +/- 0.75 g); type: functional, Ehrlich; details: route intraperitoneal
Summary of the method: (§2)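 EAC cells (0.2 mL of 2 × 10⁶ cells/mouse) injected ip on day 0. Daily ip dosing began 24 h later. Ten mice per group. Tumor volume, packed cell volume and viable tumor cell count read by Trypan blue method, alongside body weight. Values are mean ± SEM versus tumor control. Cisplatin 5 mg/kg served as the positive control.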

[3] = Anticancer activity against […] xenografted in Swiss albino mouse liquid tumor model assessed as host survival at 5 mg/kg, ip qd for 9 days (reference value: 13.7 +/- 0.03 days); type: functional, Ehrlich; details: route intraperitoneal
Mus musculus [4] = test: Toxicity in human EAC cells xenografted Swiss albino mouse liquid tumor model assessed as change hemoglobin level at 5 mg/kg, ip qd for 9 days (reference value: 5.75 +/- 0.655 mg); type: organism-based, Ehrlich; parameters: dose 5 mg/kg, route intraperitoneal; details: in vivo, 216 h
[5] = Anticancer activity against […] xenografted in Swiss albino mouse liquid tumor model assessed as increase in host lifespan at 5 mg/kg, ip qd for 9 days measured after 14 days; type: functional, Ehrlich; details: route intraperitoneal
[6] = Anticancer activity against […] xenografted in Swiss albino mouse liquid tumor model assessed as tumor volume at 5 mg/kg, ip qd for 9 days measured after 14 days (reference value: 12.1 +/- 0.89 mL); type: functional, Ehrlich; details: route intraperitoneal; summary of the method: as §2
[7] = Anticancer activity against […] xenografted in Swiss albino mouse liquid tumor model assessed as packed cell volume at 5 mg/kg, ip qd for 9 days measured after 14 days by trypan blue staining (reference value: 2.75 +/- 0.49 mm); type: functional, Ehrlich; details: route intraperitoneal; summary of the method: as §2
[8] = Anticancer activity against […] xenografted in Swiss albino mouse liquid tumor model assessed as viable tumor cells per 10^7 cells at 5 mg/kg, ip qd for 9 days measured after 14 days by trypan blue staining (reference value: 6.39 +/- 0.51 10^7/mL); type: functional, Ehrlich; details: route intraperitoneal; summary of the method: as §2
[9] = Antitumor activity against […] xenografted in Swiss albino mouse liquid tumor model assessed as change in body weight at 10 mg/kg, ip qd for 9 days measured after 14 days (reference value: 12.2 +/- 0.75 g); type: functional, Ehrlich; details: route intraperitoneal; summary of the method: as §2
[10] = Anticancer activity against […] xenografted in Swiss albino mouse liquid tumor model assessed as host survival at 10 mg/kg, ip qd for 9 days (reference value: 13.7 +/- 0.03 days); type: functional, Ehrlich; details: route intraperitoneal
Mus musculus [11] = test: Toxicity in […] xenografted Swiss albino mouse liquid tumor model assessed as change hemoglobin level at 10 mg/kg, ip qd for 9 days (reference value: 5.75 +/- 0.655 mg); type: organism-based, Ehrlich; parameters: dose 10 mg/kg, route intraperitoneal; details: in vivo, 216 h
[12] = Anticancer activity against […] xenografted in Swiss albino mouse liquid tumor model assessed as increase in host lifespan at 10 mg/kg, ip qd for 9 days measured after 14 days; type: functional, Ehrlich; details: route intraperitoneal
[13] = Anticancer activity against […] xenografted in Swiss albino mouse liquid tumor model assessed as tumor volume at 10 mg/kg, ip qd for 9 days measured after 14 days (reference value: 12.1 +/- 0.89 mL); type: functional, Ehrlich; details: route intraperitoneal; summary of the method: as §2
[14] = Anticancer activity against […] xenografted in Swiss albino mouse liquid tumor model assessed as packed cell volume at 10 mg/kg, ip qd for 9 days measured after 14 days by trypan blue staining (reference value: 2.75 +/- 0.49 mm); type: functional, Ehrlich; details: route intraperitoneal; summary of the method: as §2
[15] = Anticancer activity against […] xenografted in Swiss albino mouse liquid tumor model assessed as viable tumor cells per 10^7 cells at 10 mg/kg, ip qd for 9 days measured after 14 days by trypan blue staining (reference value: 6.39 +/- 0.51 10^7/mL); type: functional, Ehrlich; details: route intraperitoneal; summary of the method: as §2
Mus musculus [16] = test: Toxicity in human EAC cells xenografted Swiss albino mouse liquid tumor model assessed as change in RBC cell count at 5 mg/kg, ip qd for 9 days (reference value: 2.74 +/- 0.081 million/mm3); type: organism-based, Ehrlich; parameters: dose 5 mg/kg, route intraperitoneal; details: in vivo, 216 h
Mus musculus [17] = test: Toxicity in […] xenografted Swiss albino mouse liquid tumor model assessed as change WBC cell count at 5 mg/kg, ip qd for 9 days (reference value: 20.6 +/- 0.545 10^3/mm3); type: organism-based, Ehrlich; parameters: dose 5 mg/kg, route intraperitoneal; details: in vivo, 216 h
Mus musculus [18] = test: Toxicity in human EAC cells xenografted Swiss albino mouse liquid tumor model assessed as change in RBC cell count at 10 mg/kg, ip qd for 9 days (reference value: 2.74 +/- 0.081 million/mm3); type: organism-based, Ehrlich; parameters: dose 10 mg/kg, route intraperitoneal; details: in vivo, 216 h
Mus musculus [19] = test: Toxicity in […] xenografted Swiss albino mouse liquid tumor model assessed as change WBC cell count at 10 mg/kg, ip qd for 9 days (reference value: 20.6 +/- 0.545 10^3/mm3); type: organism-based, Ehrlich; parameters: dose 10 mg/kg, route intraperitoneal; details: in vivo, 216 h
Mus musculus [20] = test: Toxicity in human EAC cells xenografted Swiss albino mouse liquid tumor model assessed as change in lymphocyte cell count at 5 mg/kg, ip qd for 9 days (reference value: 23 +/- 0.567 %); type: organism-based, Ehrlich; parameters: dose 5 mg/kg, route intraperitoneal; details: in vivo, 216 h
Mus musculus [21] = test: Toxicity in human EAC cells xenografted Swiss albino mouse liquid tumor model assessed as change in lymphocyte cell count at 10 mg/kg, ip qd for 9 days (reference value: 23 +/- 0.567 %); type: organism-based, Ehrlich; parameters: dose 10 mg/kg, route intraperitoneal; details: in vivo, 216 h
Mus musculus [22] = test: Toxicity in human EAC cells xenografted Swiss albino mouse liquid tumor model assessed as change in neutrophil cell count at 5 mg/kg, ip qd for 9 days (reference value: 73 +/- 1.25 %); type: organism-based, Ehrlich; parameters: dose 5 mg/kg, route intraperitoneal; details: in vivo, 216 h
Mus musculus [23] = test: Toxicity in human EAC cells xenografted Swiss albino mouse liquid tumor model assessed as change in neutrophil cell count at 10 mg/kg, ip qd for 9 days (reference value: 73 +/- 1.25 %); type: organism-based, Ehrlich; parameters: dose 10 mg/kg, route intraperitoneal; details: in vivo, 216 h
Mus musculus [24] = test: Toxicity in […] xenografted Swiss albino mouse liquid tumor model assessed as change in monocytes cell count at 5 mg/kg, ip qd for 9 days (reference value: 2.4 +/- 0.12 %); type: organism-based, Ehrlich; parameters: dose 5 mg/kg, route intraperitoneal; details: in vivo, 216 h
Mus musculus [25] = test: Toxicity in human EAC cells xenografted Swiss albino mouse liquid tumor model assessed as change in monocytes cell count at 10 mg/kg, ip qd for 9 days (reference value: 2.4 +/- 0.12 %); type: organism-based, Ehrlich; parameters: dose 10 mg/kg, route intraperitoneal; details: in vivo, 216 h

SMILES: COc1ccc(-c2c[n+]([O-])c3c(C)noc3c2C(c2ccccc2)c2c(-c3ccc(OC)cc3)c[n+]([O-])c3c(C)noc23)cc1
- IC50 (HeLa): 47.9 µg/mL (≈ 79.8 µM)
- IC50 [1]: 41.7 µg/mL (≈ 69.4 µM)
- IC50 (MCF7): 46 µg/mL (≈ 76.5 µM)

SMILES: Cc1noc2c(C(c3ccccc3)c3c(-c4ccccc4)c[n+]([O-])c4c(C)noc34)c(-c3ccccc3)c[n+]([O-])c12
- IC50 (HeLa): 28.6 µg/mL (≈ 52.9 µM)
- IC50 [1]: 26.6 µg/mL (≈ 49.2 µM)
- IC50 (MCF7): 31.9 µg/mL (≈ 59 µM)
- Activity [2]: 10.41 g
- MST [3]: 16.4 days
- Activity (Mus musculus [4]): 8.08 mg
- Activity [5]: 19.7%
- Activity [6]: 7.61 mL
- Activity [7]: 1.25 mm
- Activity [8]: 4.05 ×10⁷ /ml
- Activity [9]: 7.7 g
- MST [10]: 22.1 days
- Activity (Mus musculus [11]): 9.3 mg
- Activity [12]: 61.31%
- Activity [13]: 4.5 mL
- Activity [14]: 0.94 mm
- Activity [15]: 3.27 ×10⁷ /ml
- Activity (Mus musculus [16]): 3.02 million/mm3
- Activity (Mus musculus [17]): 18.48 ×10³ /mm3
- Activity (Mus musculus [18]): 3.88 million/mm3
- Activity (Mus musculus [19]): 13.92 ×10³ /mm3
- Activity (Mus musculus [20]): 31%
- Activity (Mus musculus [21]): 49%
- Activity (Mus musculus [22]): 54%
- Activity (Mus musculus [23]): 39%
- Activity (Mus musculus [24]): 2%
- Activity (Mus musculus [25]): 1.6%

SMILES: Cc1ccccc1C(c1c(-c2ccccc2)c[n+]([O-])c2c(C)noc12)c1c(-c2ccccc2)c[n+]([O-])c2c(C)noc12
- IC50 (HeLa): 62.4 µg/mL (≈ 113 µM)
- IC50 [1]: 65.1 µg/mL (≈ 117 µM)
- IC50 (MCF7): 60.7 µg/mL (≈ 109 µM)

SMILES: COc1ccccc1C(c1c(-c2ccccc2)c[n+]([O-])c2c(C)noc12)c1c(-c2ccccc2)c[n+]([O-])c2c(C)noc12
- IC50 (HeLa): 65.5 µg/mL (≈ 115 µM)
- IC50 [1]: 51.8 µg/mL (≈ 90.9 µM)
- IC50 (MCF7): 57.3 µg/mL (≈ 101 µM)

SMILES: Cc1noc2c(C(c3ccccc3Cl)c3c(-c4ccccc4)c[n+]([O-])c4c(C)noc34)c(-c3ccccc3)c[n+]([O-])c12
- IC50 (HeLa): 79 µg/mL (≈ 137 µM)
- IC50 [1]: 70.4 µg/mL (≈ 122 µM)
- IC50 (MCF7): 72.1 µg/mL (≈ 125 µM)

SMILES: Cc1noc2c(C(c3ccc(Cl)cc3)c3c(-c4ccccc4)c[n+]([O-])c4c(C)noc34)c(-c3ccccc3)c[n+]([O-])c12
- IC50 (HeLa): 70.7 µg/mL (≈ 123 µM)
- IC50 [1]: 60.6 µg/mL (≈ 105 µM)
- IC50 (MCF7): 74.3 µg/mL (≈ 129 µM)

SMILES: Cc1ccc(-c2c[n+]([O-])c3c(C)noc3c2C(c2ccccc2)c2c(-c3ccc(C)cc3)c[n+]([O-])c3c(C)noc23)cc1
- IC50 (HeLa): 42 µg/mL (≈ 73.9 µM)
- IC50 [1]: 48.4 µg/mL (≈ 85.2 µM)
- IC50 (MCF7): 44.3 µg/mL (≈ 77.9 µM)

SMILES: Cc1noc2c(C(c3ccccc3)c3c(-c4ccccc4O)c[n+]([O-])c4c(C)noc34)c(-c3ccccc3O)c[n+]([O-])c12
- IC50 (HeLa): 32.8 µg/mL (≈ 57.3 µM)
- IC50 [1]: 36.3 µg/mL (≈ 63.4 µM)
- IC50 (MCF7): 33.5 µg/mL (≈ 58.6 µM)
- Activity [2]: 11 g
- MST [3]: 14.8 days
- Activity (Mus musculus [4]): 5.96 mg
- Activity [5]: 8.02%
- Activity [6]: 10.69 mL
- Activity [7]: 2.13 mm
- Activity [8]: 5.21 ×10⁷ /ml
- Activity [9]: 8.89 g
- MST [10]: 18 days
- Activity (Mus musculus [11]): 7.02 mg
- Activity [12]: 31.38%
- Activity [13]: 8.29 mL
- Activity [14]: 1.69 mm
- Activity [15]: 4.07 ×10⁷ /ml
- Activity (Mus musculus [16]): 2.72 million/mm3
- Activity (Mus musculus [17]): 19.9 ×10³ /mm3
- Activity (Mus musculus [18]): 3.3 million/mm3
- Activity (Mus musculus [19]): 18.8 ×10³ /mm3
- Activity (Mus musculus [20]): 26%
- Activity (Mus musculus [21]): 40%
- Activity (Mus musculus [22]): 65%
- Activity (Mus musculus [23]): 51%
- Activity (Mus musculus [24]): 2.3%
- Activity (Mus musculus [25]): 1.9%

SMILES: Cc1noc2c(C(c3ccccc3)c3c(-c4ccc(Cl)cc4)c[n+]([O-])c4c(C)noc34)c(-c3ccc(Cl)cc3)c[n+]([O-])c12
- IC50 (HeLa): 70.2 µg/mL (≈ 115 µM)
- IC50 [1]: 78.3 µg/mL (≈ 129 µM)
- IC50 (MCF7): 79 µg/mL (≈ 130 µM)

SMILES: Cc1noc2c(C(c3ccccc3)c3c(-c4ccc([N+](=O)[O-])cc4)c[n+]([O-])c4c(C)noc34)c(-c3ccc([N+](=O)[O-])cc3)c[n+]([O-])c12
- IC50 (HeLa): 80 µg/mL (≈ 127 µM)
- IC50 [1]: 75.5 µg/mL (≈ 120 µM)
- IC50 (MCF7): 76.2 µg/mL (≈ 121 µM)
